KCNQ1 pot = human KCNQ1 channel potentiation or activation. P51787. B-score at 10 µM. CHO-K1 KCNQ1, thallium flux FluxOR fluorescence; hits give high values. 310,000 tested, 0.35% active;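 active = fluorescence ratio B-score, a plate-corrected score, at least three library SD, with initial intensity B-score within 5 SD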
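System: Stable KCNQ1 CHO-K1 line | Incubation: 90 min dye loading and 20 min compound exposure, both at room temperature | Measure: Ratio B score | Medium: Assay buffer for compound exposure, DMSO matched across wells | Compound dosing: Single-concentration screen | Probe or stimulus: K+/Tl+ depolarizing stimulus | Measured by: Kinetic FluxOR fluorescence, 10 s baseline plus 110 s post-stimulus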
hERG rescue = hERG (human) protection from proarrhythmic block; CHO-hERG, FluxOR thallium flux, dofetilide IC70 present; activation (rescue from dofetilide block), less the hit threshold, % at 10 µM; 310,000 tested, 0.51% active;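 active = activation above the mean of controls blocked by dofetilide plus 5 SD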;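 note: thallium influx through hERG after potassium depolarization seen as dye fluorescence rise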
KCNK9 block = human KCNK9 channel inhibition | 310,000 tested, 1.2% active | HEK293 KCNK9, FluxOR thallium flux fluorescence; hits give low values | Q9NPC2 | B-score at 10 µM;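 active = ratio B-score over 3 SD below the library mean, with starting fluorescence within 5 SD of its mean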;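 note: negative B-score means less thallium flux so channel inhibition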
Target sequence (Q9NPC2 whole entry, looked up): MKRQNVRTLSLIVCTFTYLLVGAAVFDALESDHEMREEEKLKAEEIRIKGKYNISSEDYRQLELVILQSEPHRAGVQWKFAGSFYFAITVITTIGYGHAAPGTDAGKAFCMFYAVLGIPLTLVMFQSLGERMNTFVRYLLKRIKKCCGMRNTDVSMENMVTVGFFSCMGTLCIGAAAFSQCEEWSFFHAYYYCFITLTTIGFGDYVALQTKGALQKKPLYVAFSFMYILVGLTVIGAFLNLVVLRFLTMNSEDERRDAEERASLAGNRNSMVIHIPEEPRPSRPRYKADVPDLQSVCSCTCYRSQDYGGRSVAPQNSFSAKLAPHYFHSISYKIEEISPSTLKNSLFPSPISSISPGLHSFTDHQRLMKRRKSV
KCC2 mod = KCC2 (human) Cl- transport modulation | KCC2 cells, thallium flux FluoZin-2 fluorescence | B-score of Tl+ flux slope (higher = more flux/activation; lower = inhibition) at 10 µM | 190,000 tested, 2.2% active | AID 1456;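 active = thallium flux slope and its plate-corrected score both differing from the plate sample mean at a set confidence after two filtering rounds, in either direction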;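 note: slope of fluorescence scaled to starting intensity during 10 to 20 s after thallium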
KCNK3 block = human KCNK3 channel inhibition, primary screen; O14649; CHO-KCNK3 thallium flux, FluxOR fluorescence; hits give low values; B-score at 10 µM; 340,000 tested, 0.84% active;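 active = B-score under library mean minus 4 SD, starting fluorescence ratio at most library mean plus 5 SD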;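 note: more negative B-score means stronger inhibition of thallium flux through KCNK3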
KCNQ1 block = inhibitors of human KCNQ1 potassium channel; P51787; AID 2642; B-score at 10 µM; 310,000 tested, 1.3% active; CHO-K1 KCNQ1, FluxOR thallium flux fluorescence; hits give high values;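 active = compounds whose thallium flux B-score, printed positive for inhibition, exceeds three library SD while starting fluorescence stays within three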;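 note: channel opened by potassium depolarization with thallium stimulus after 20 min compound exposure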
KCNQ1 inh valid = confirmation of human KCNQ1 potassium channel inhibitors; KCNQ1 cell line, FluxOR thallium flux fluorescence; 1,600 tested, 93% active; inhibition, % at 10 µM; AID 588353; shares compounds with KCNQ1 block;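 active = primary screen active, with duplicate mean exceeding buffer control mean plus 3 SD of buffer wells, cut at about 28% in these data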
CHO Tl flux = activity in parental CHO cells lacking KCNQ1; shares compounds with KCNQ1 block; AID 588366; parental CHO-K1, FluxOR thallium flux fluorescence ratio; hits give low values; zero means no signal rise above baseline; fluorescence ratio (Tl flux) at 10 µM; 1,600 tested, 21% active;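 active = mean of duplicate thallium-flux fluorescence ratios in parental host cells more than 5 SD below the buffer control mean, cut at about 0.38 in these data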;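 note: ratio is peak minus minimum fluorescence divided by baseline fluorescence; actives read low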
KCNQ1 ephys val = blocks human KCNQ1 current in automated patch clamp; calls only at 10 µM; 490 tested, 20% active; AID 624120; KCNQ1-CHO cells; shares compounds with KCNQ1 block;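 active = KCNQ1 current drop exceeding 3 SD of negative control wells, seen in both duplicate runs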;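 note: steady state current during a 2 s step from -80 to +40 mV; negative values mean current inhibition and positive values mean potentiation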
KCNQ2 inh = selectivity of KCNQ1 inhibitors: inhibition of rat KCNQ2 channel | shares compounds with KCNQ1 block | 1,600 tested, 71% active | inhibition, % at 10 µM | KCNQ2 cells, FluxOR thallium flux fluorescence;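 active = mean percent inhibition of the KCNQ2 thallium signal more than 5 SD above the buffer-only control wells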;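 note: KCNQ2 expressed in CHO cells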
KCNQ1 KCNE1 spec = human KCNQ1/KCNE1 inhibition in KCNQ1 specificity screen. inhibition, % at 10 µM. shares compounds with KCNQ1 block. AID 652147. KCNQ1/KCNE1 cells, FluxOR thallium flux fluorescence. 1,600 tested, 77% active;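 active = mean percent inhibition of duplicate wells above the buffer-only control mean plus 3 SD of those controls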
Large screens that a line does not name were inactive (follow-up assays come after a bar, where shown). Most compounds without a hit are left out; they make up all but 4.1% or so of the library.

Cc1ccc(C(=O)NCc2ccncc2)cc1S(=O)(=O)Nc1cccc(C)c1C	none (no result: KCC2 mod)
O=[N+]([O-])c1ccc(-c2cn(-c3ccccc3)c(=S)[nH]2)cc1	none
Cc1cccc(N2CCN(C(=O)c3noc4c3COc3ccc(C)cc3-4)CC2C)c1 (stereo not given)	KCNQ1 block 10 (no result: KCC2 mod) | KCNQ1 inh valid 88 | CHO Tl flux inactive | KCNQ2 inh 98% | KCNQ1 KCNE1 spec 112%
O=C(Cc1cccc(NC(=O)C2CCCN(C(=O)C3CC3)C2)c1)Nc1ccc(C(=O)N2CCOCC2)cc1 (stereo not given)	none (no result: KCNQ1 pot, hERG rescue, KCNK9 block, KCC2 mod, KCNQ1 block)
O=C(c1ccccc1)c1sc(N2CCCCCC2)nc1-c1ccccc1	KCNQ1 block 7 | KCNQ1 inh valid 124.0 | CHO Tl flux inactive | KCNQ1 ephys val inactive | KCNQ2 inh 122.7% | KCNQ1 KCNE1 spec active
COc1cccc(CNC(=O)c2ccc(NS(=O)(=O)c3ccc4[nH]c(=O)[nH]c4c3)cc2)c1	none (no result: KCNQ1 pot, hERG rescue, KCNK9 block, KCC2 mod, KCNQ1 block)
CCc1c(C#N)c(SCCC(=O)Nc2ccc(F)cc2)nc2c1C(=O)CC(C)(C)C2	KCNQ1 block 12 | KCNQ1 inh valid 130 | CHO Tl flux 0.38 | KCNQ2 inh 98% | KCNQ1 KCNE1 spec 160%
CCN(CC)CCN(C(=O)c1ccc2ncsc2c1)c1nc2cc3c(cc2s1)OCO3	KCNQ1 block 10 (no result: KCC2 mod) | KCNQ1 inh valid 92 | CHO Tl flux inactive | KCNQ1 ephys val active | KCNQ2 inh 89% | KCNQ1 KCNE1 spec 120%
COc1ccc(C(=O)NCC2(c3ccc(OC)c(OC)c3)CCCC2)c(OC)c1	none (no result: KCC2 mod)
O=C(c1cc2ccccc2o1)N(Cc1ccco1)Cc1cccs1	KCNQ1 block 7 (no result: KCC2 mod) | KCNQ1 inh valid 120 | CHO Tl flux 0.36 | KCNQ2 inh 91% | KCNQ1 KCNE1 spec 190%
C=CCN=C1CCCc2c1[nH]c1ccc(C)cc21	KCNQ1 block 6 | KCNQ1 inh valid 54.5 | CHO Tl flux inactive | KCNQ2 inh inactive | KCNQ1 KCNE1 spec 46.5%
c1ccc(-c2noc(CSc3nnnn3-c3ccccc3)n2)cc1	KCNQ1 block 6 (no result: KCC2 mod) | KCNQ1 inh valid 60 | CHO Tl flux inactive | KCNQ2 inh 62% | KCNQ1 KCNE1 spec 74%
O=C(Nc1nc(-c2ccccc2)c(C(=O)c2ccccc2)s1)c1ccc(S(=O)(=O)N2CCCC2)cc1	KCNQ1 block 8 | KCNQ1 inh valid 78.0 | CHO Tl flux inactive | KCNQ2 inh 62.7% | KCNQ1 KCNE1 spec 96.0%
O=C(N/N=C/c1ccncc1)c1ccccc1[N+](=O)[O-]	none
S=C(NCCNC(=S)Nc1ccccc1Cl)Nc1ccccc1Cl	KCNQ1 block 7 (no result: KCC2 mod) | KCNQ1 inh valid 62 | CHO Tl flux inactive | KCNQ2 inh 82% | KCNQ1 KCNE1 spec inactive
CC(C)(C)c1cc(NCc2ccccn2)n2ncc(-c3ccccc3)c2n1	KCNQ1 block 7 | KCNQ1 inh valid 72 | CHO Tl flux inactive | KCNQ2 inh inactive | KCNQ1 KCNE1 spec 61%
O=C(c1cc(-c2cccs2)on1)N1CCN(C(c2ccccc2)c2ccccc2)CC1	KCNQ1 block 6 (no result: KCC2 mod) | KCNQ1 inh valid 99.0 | CHO Tl flux inactive | KCNQ2 inh 103.3% | KCNQ1 KCNE1 spec 125.5%
O=C(c1cc(COc2cccc3cnccc23)on1)N1CCCC(CCCO)C1 (stereo not given)	KCNQ1 block 14 (no result: KCC2 mod) | KCNQ1 inh valid 108 | CHO Tl flux inactive | KCNQ1 ephys val inactive | KCNQ2 inh 92% | KCNQ1 KCNE1 spec 44%
CC1(c2ccccc2)NC(=O)N(CC(=O)N2CCN(S(=O)(=O)c3ccccc3[N+](=O)[O-])CC2)C1=O (stereo not given)	none (no result: KCC2 mod)
COc1ccc(C(C)NC(=O)Cc2cccs2)cc1 (stereo not given)	none (no result: KCC2 mod)
COc1ccc(Nc2nc(N3CCCCC3)c3ccccc3n2)cc1	KCNQ1 block 14 (no result: KCC2 mod) | KCNQ1 inh valid 139 | CHO Tl flux inactive | KCNQ1 ephys val inactive | KCNQ2 inh 103% | KCNQ1 KCNE1 spec 122%

High-throughput results as filed in PubChem.
